# PREPL inh – inhibits the human prolyl oligopeptidase-like enzyme; Q4J6C6; recombinant PREPL, fluorescence polarization activity-based probe; inhibition, % at 5.96 µM; 320,000 tested, 0.68% active; AID 2751; in the data active = inhibition above about 43%;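 note: 0% = enzyme with DMSO and 100% = wells lacking enzyme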
# Tb MetRS inh – Trypanosoma brucei MetRS inhibition. purified T. brucei MetRS, ATP depletion, Kinase-Glo luminescence. inhibition, % at 11.9 µM. 360,000 tested, 0.4% active;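 active = inhibition above a per-plate cutoff of the control wells' mean inhibition plus 3 SD, cut at about 5.5% in these data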;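 note: 0% = DMSO wells median and 100% = median of wells with control inhibitor compound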
#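 Material – parasite MetRS enzyme · Medium – HEPES-MgCl2-KCl buffer plus DTT, spermine, BSA, pyrophosphatase · Reagent – ATP, methionine and E. coli bulk tRNA substrates · Times – 15 min enzyme-compound preincubation, 2 h reaction, 10 min detection, 25 °C · Measured by – luminescence of leftover ATP · Evaluation – percent inhibition relative to median high and low control wells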
# Neddylation inh – inhibitors of human cullin neddylation. P61081+Q13564. TR-FRET cullin neddylation, biochemical. inhibition, % at 25 µM. 360,000 tested, 0.58% active. AID 651699; in the data active = inhibition above about 36%
# Rpn11 block – inhibitors of human proteasome Rpn11; O00487; human 26S proteasome, Ub4-pepOG fluorescence polarization; 20S core pre-blocked with epoxomicin; inhibition, % at 20 µM; 360,000 tested, 0.59% active; AID 588493;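 active = inhibition at 20 µM, scaled to each plate's controls, above about 33%, limit read from the data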
# CSN deneddyl inh – CSN deneddylation inhibition. Q92905. Purified CSN, SCF-Nedd8-OG deneddylation, fluorescence polarization. inhibition, % at 12.5 µM. 360,000 tested, 0.38% active. AID 651999;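 active = pattern-corrected inhibition above about 35%, with an unprinted fluorescence ratio check between 0.5 and 1.5, limit read from the data, passing the limit was not always enough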;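 note: 0% = enzyme with substrate and 100% = substrate without enzyme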
#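 Schedule: reaction 90 min, room temperature / Assay system: HEK293T-derived human Csn5 enzyme / Input: Csn5 at 0.24 nM final / Measure: inhibition of Csn5 cleavage, % / Control set: substrate-only high control, full reaction low control / Technique: fluorescence polarization of the substrate / Buffer or medium: Tris/NaCl/DTT buffer, pH 7.5 / Reagent: SCFSkp2-Nedd8OG substrate at 10 nM final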
# HNF4A DNA FP – change in binding of human HNF4 alpha to DNA. P41235. HNF4a-FITC DNA binding, fluorescence polarization, 1 h. activity change, % at 10 µM. 360,000 tested, 0.3% active. AID 1224865; in the data active = activity change above about 30%, passing the limit was not always enough
# Target sequence (P41235 whole entry, looked up): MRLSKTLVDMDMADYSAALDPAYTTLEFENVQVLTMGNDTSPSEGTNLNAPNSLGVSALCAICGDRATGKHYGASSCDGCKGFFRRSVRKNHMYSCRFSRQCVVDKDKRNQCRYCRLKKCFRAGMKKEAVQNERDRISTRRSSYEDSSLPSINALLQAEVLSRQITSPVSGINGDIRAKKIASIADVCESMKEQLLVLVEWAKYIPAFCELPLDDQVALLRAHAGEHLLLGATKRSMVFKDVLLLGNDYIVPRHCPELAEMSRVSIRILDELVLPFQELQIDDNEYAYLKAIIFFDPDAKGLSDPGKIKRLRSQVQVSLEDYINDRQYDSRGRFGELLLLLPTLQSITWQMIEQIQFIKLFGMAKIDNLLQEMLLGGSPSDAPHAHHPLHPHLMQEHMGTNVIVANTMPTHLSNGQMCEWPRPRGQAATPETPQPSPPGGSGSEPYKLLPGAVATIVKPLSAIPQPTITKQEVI
# Neddyl conf – confirmation of human cullin neddylation inhibitors; TR-FRET cullin neddylation biochemical assay; AID 652217; calls only at 25 µM; 1,800 tested, 13% active; shares compounds with Neddylation inh; in the data active = inhibition above about 40%;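 note: neddylation substrate is the cullin 1 ring ligase complex with SKP2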
# Starred values were filed as active, the others as inactive; i = inactive; . = not tested or not shown; + = active, no number. Hits are enriched below; roughly 2.4% of the tested compounds scored in any of these assays.
SMILES,PREPL inh,Tb MetRS inh,Neddylation inh,Rpn11 block,CSN deneddyl inh,HNF4A DNA FP,Neddyl conf
CCc1nnc(NC(=O)c2ccc(-c3ccccc3F)o2)s1,3.6,-0.5,42.3*,0.1,6.5,-2.2,i
COc1cccc(CN(C)C(=O)c2cccc(S(=O)(=O)Nc3cccc(C)c3)c2)c1OC,.,-0.5,6.2,0.0,-4.3,2.9,.
O=C(Nc1cccc(-c2nc3cccnc3s2)c1)c1cccnc1Cl,-6.6,-0.9,-15.6,1.2,3.8,2.1,.
C[C@@H]1CN(c2c(F)c(F)c3c(=O)c(C(=O)O)cn(C4CC4)c3c2F)C[C@H](C)N1,.,-0.7,45.9*,0.7,-0.5,-1.1,.
CN1C2Cc3c(n(C)c4ccccc34)C1CC=C2CO (stereo unspecified),3.2,-0.1,-6.1,-11.6,-1.2,0.7,.
COC(=O)[C@@]12C[C@@H](CC(=O)NCC3CCCCC3)C(=O)N(Cc3ccco3)C1=CCC(C)(C)C2,.,-0.3,-2.4,.,0.8,3.9,.
O=C(Nn1c(O)c(C=C2N=c3ccccc3=N2)sc1=S)c1ccccc1,7.9,5.0,0.7,9.8,2.7,4.3,.
COc1ccc(C(=O)n2cc(C(=O)c3cc(C)ccc3O)cn2)cc1,1.7,-0.5,5.7,-1.2,-14.6,2.1,.
Cc1ccccc1C(=O)N[C@H](C(=O)OCC(=O)NC1CC1)C(C)C,12.0,-0.3,-27.0,1.1,-1.9,1.2,.
CCOc1ccc(C(=O)N/N=C/c2ccc(-c3ccc(S(=O)(=O)Nc4ncccn4)cc3)o2)cc1,22.8,0.3,57.1*,16.6,6.5,-3.5,+
CC(C)(C)NC(=O)C(c1ccccc1)n1c(=O)c(-c2ccccc2)nc2ccccc21 (stereo unspecified),.,-0.1,42.6*,.,-2.8,4.2,i
CCN(CC(=O)NC(C)(C)C)C(=O)CN1c2cccc3cccc(c23)S1(=O)=O,2.2,-0.7,51.0*,2.3,-4.1,5.2,.
Cc1cc(Br)ccc1SCC(=O)OCC(O)=C(C#N)c1nc2ccccc2[nH]1,.,-0.2,-114.4,38.0,17.6,18.7,.
COc1ccccc1N(C(=O)c1snc(C(N)=O)c1N)C(C(=O)NC1CCCC1)c1ccco1 (stereo unspecified),8.8,-0.6,43.2*,4.8,8.5,-0.8,+
COc1ccc(CCNC(=O)c2ccc3nc4cc(Cl)ccc4c(=O)n3c2)cc1OC,-2.6,1.2,38.7*,7.2,3.7,0.4,i
COc1ccc(NS(=O)(=O)c2cc(C(=O)N(C)CCc3ccccn3)ccc2Cl)cc1,.,-0.5,-16.2,-2.4,-2.6,-1.3,.
O=C1OCC2=C1C(c1ccc(F)cc1)c1cc3c(cc1N2)OCO3 (stereo unspecified),.,0.1,41.9*,-1.5,1.5,0.8,.
CCc1c(C)n2nc(C)cc2[nH]c1=O,-5.5,-0.8,46.9*,0.3,0.9,2.1,+
CC(OC(=O)c1cccnc1Cl)C(=O)Nc1ccc2c(c1)OCO2 (stereo unspecified),3.2,0.4,5.5,0.9,-4.4,0.2,.
O=C(Nc1ccc(Cl)cc1)c1nc[nH]c1C(=O)NCCCNC(=O)c1[nH]cnc1C(=O)Nc1ccc(Cl)cc1,8.2,.,.,.,.,.,.
COc1ccc(O)c(C(=O)c2cnn(C(=O)c3cccc(N(C)C)c3)c2)c1,21.0,-0.3,41.3*,5.9,6.0,-1.9,i
COc1cc(NC(=O)N2c3ccccc3Sc3ccccc32)c(C(=O)O)cc1OC,12.0,0.4,42.3*,-7.7,1.4,1.9,.
NC(Cc1ccc(F)cc1)c1csc(Nc2cc(Oc3ccccc3)ncn2)n1 (stereo unspecified),.,0.4,3.0,11.5,-0.8,3.4,.
COc1cccc2c(=O)cc(C)n(CC(=O)Nc3cccc(C)c3)c12,-11.7,0.8,43.8*,0.8,-0.4,0.7,i
CCOc1ccc(CCNC(=O)COC(=O)c2cccc(N(C)C)c2)cc1OCC,16.6,-0.6,40.0*,4.3,1.4,-0.5,i
SMILES,PREPL inh,Tb MetRS inh,Neddylation inh,Rpn11 block,CSN deneddyl inh,HNF4A DNA FP,Neddyl conf
CCOc1cc(C2NC(=O)c3ccccc3O2)ccc1OC (stereo unspecified),-5.4,0.6,44.3*,-1.6,0.7,-1.4,i
COc1cc(S(=O)(=O)N2CCN(c3ccccn3)CC2)ccc1Br,-12.5,0.3,14.3,3.5,-1.8,1.3,.
CN(C)CCN(Cc1ccccc1)C(=O)C1CCN(c2ncnc3c2nc2n3CCCCC2)CC1,14.0,-0.3,42.9*,0.3,2.6,-1.7,i
Cc1nn(-c2ccccc2)c(N2CCCC2)c1/C=N/NC(=O)c1ccccc1O,13.2,0.3,45.2*,1.9,-15.1,-2.4,i
COc1cc(/C=C(\C#N)C(=O)c2c[nH]c3ccccc23)cc(OC)c1O,12.8,3.8,-10.8,.,165.9,83.8*,.
Cc1nnc(N/N=C/c2ccccc2F)n1N,6.8,0.3,-2.0,3.3,0.0,-0.3,.
CCOC(=O)c1cc2cc3ccccc3cc2[nH]1,20.8,0.1,41.0*,-14.7,-0.9,-14.8,.
CCOc1cc(/C=C/C(=O)Nc2ccc(C(=O)NCCN(CC)CC)cc2)ccc1OCC(C)C,6.5,0.5,53.8*,36.1,4.1,1.1,+
O=C1C=CC(=O)N1c1ccc(-c2nc3ccccc3o2)cc1,.,-0.1,19.1,17.6,5.4,4.6,.
CCCCC1CC(=O)NC1(C(=O)OCC)C(=O)OCC (stereo unspecified),.,-0.4,6.8,-2.0,2.8,-2.5,.
COC(=O)c1sccc1NC(=O)c1ccc(C#N)cc1,-4.0,-1.5,-11.5,60.8*,8.5,3.0,.
CCc1nc2c(OCCc3cccc(OC)c3)cccn2c1N(C=O)Cc1ccc(OC)cc1,.,-0.5,-4.0,16.9,0.0,4.2,.
COc1cccc(/C=C/C(=O)OCC(=O)Nc2ccccc2Sc2ccccc2)c1,-27.5,-0.6,43.7*,2.5,1.0,-1.1,i
CC1NC(=O)c2cccnc2-n2c1nc1cc(F)c(F)cc1c2=O (stereo unspecified),.,-0.4,-2.1,0.1,-1.7,-1.7,.
COc1ccc(N2CCN(CC(=O)NCc3ccccc3)CC2)cc1,16.8,-0.2,15.5,2.8,-1.6,0.1,.
COc1ccc(-c2nc3ccc(Cl)cn3c2Cc2cccc(F)c2)cc1OC,.,0.1,-2.5,31.8,3.8,10.4,.
N#Cc1nc(-c2ccco2)oc1NCc1ccccc1Cl,15.0,0.0,39.4*,-3.4,-8.4,-0.5,i
O=C1C=C(c2ccccc2)C(c2ccccc2)C1O (stereo unspecified),.,-0.4,-14.0,0.2,1.0,-2.6,.
O=C1NC[C@H](CCCCN2C[C@H](Cc3ccc(O)cc3)N(CC3CCCCC3)C(=O)C2=O)N(Cc2ccccc2)C1=O,.,-1.1,-2.1,.,-4.6,-1.2,.
Cc1ccc2nc(-c3ccc(SCC(=O)N4CCc5ccccc54)nc3)[nH]c2c1,-10.7,1.1,-41.0,12.6,-0.4,7.9,.
Cc1ccc(-c2cc(C(=O)NCc3ccccn3)c3ccccc3n2)cc1,-12.5,-1.1,40.6*,0.1,6.7,-2.2,i
